Test results from ChEMBL document CHEMBL3745686 (Eur J Med Chem, 2016).
The source made the active and inactive calls. The calls are words filed in the database; no cut-off is given here.

How the values were obtained:
Plasma [1] = assay: Drug level in rat plasma treated with P'1,P'4-di-(2 methylthio-5'-adenosine) P'1,P'4-dithio-P'2,P'3-chloromethylenetetraphosphate, sodium salt at 50 uM after 77 hrs by HPLC analysis; assay type: ADME, cell-free
How it was run: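 Frozen pooled heparinised rat or human plasma, thawed and warmed 5 min at 37 °C, spiked to 50 μM final compound (from 10 mM saline stock), held at 37 °C up to 77 h; heat-denatured plasma as chemical control; aliquots quenched with MeCN, ultrafiltered, dried, redissolved in pH 8.5 phosphate/EDTA; isocratic RP-HPLC, 273 nm; metabolites confirmed by reference compounds and LCMS; peak areas internally normalised.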

P2Y purinoceptor 12 [2] = molecular target: T1, P2Y purinoceptor 12 (Homo sapiens, UniProt Q9H244); assay: Agonist activity at human platelet P2Y12 receptor assessed as decrease in intra-platelet phosphorylated VASP by flow cytometric analysis
[3] = molecular target: T2, P2X purinoceptor 1 (Homo sapiens) (UniProt P51575); assay: Agonist activity at human platelet P2X1 receptor assessed as increase in cytosolic calcium level at 1 uM by […] staining based flow cytometric analysis relative to beta,gamma-CH2-ATP
T2 sequence (whole entry): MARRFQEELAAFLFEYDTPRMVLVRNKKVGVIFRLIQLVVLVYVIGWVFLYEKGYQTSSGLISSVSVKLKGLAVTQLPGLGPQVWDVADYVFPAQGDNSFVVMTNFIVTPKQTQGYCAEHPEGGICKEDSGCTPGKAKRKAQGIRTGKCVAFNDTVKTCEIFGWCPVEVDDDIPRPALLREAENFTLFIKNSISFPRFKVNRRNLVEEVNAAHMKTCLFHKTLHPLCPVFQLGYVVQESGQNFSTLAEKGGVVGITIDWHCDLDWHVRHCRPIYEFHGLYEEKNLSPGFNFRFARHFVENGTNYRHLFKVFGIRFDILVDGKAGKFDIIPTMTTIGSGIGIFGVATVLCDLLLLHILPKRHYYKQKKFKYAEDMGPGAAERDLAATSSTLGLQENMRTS
How it was run: (§1)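 Stimulus was extracellular Ca2+ uptake on 1 μM test compound (P2X1, scaled to 20 μM β,γ-CH2-ATP as 100%, selective P2Y1 inhibitor control), or 3 μM ADP (P2Y1 antagonism; omitted for agonism).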

P2Y purinoceptor 1 [4] = molecular target: T3, P2Y purinoceptor 1 (Homo sapiens, UniProt P47900); assay: Antagonist activity at human platelet P2Y1 receptor assessed as inhibition of ADP-induced increase in cytosolic calcium level by FLUO-4 staining based flow cytometric analysis; assay type: functional; how it was run: as §1
Platelet [5] = assay: Anti-aggregatory activity in human platelet rich plasma assessed as inhibition of ADP-induced platelet shape change; assay type: functional, cell-free
P2Y purinoceptor 1 [6] = molecular target: T3, P2Y purinoceptor 1; assay: Agonist activity at human platelet P2Y1 receptor assessed as increase in cytosolic calcium level by FLUO-4 staining based flow cytometric analysis; assay type: functional; how it was run: as §1
P2Y purinoceptor 12 [7] = molecular target: T1, P2Y purinoceptor 12; assay: Antagonist activity at human platelet P2Y12 receptor assessed as inhibition of ADP-mediated decrease in intra-platelet phosphorylated VASP by flow cytometric analysis
[8] = Anti-aggregatory activity in human platelet rich plasma assessed as inhibition of 20 uM ADP-induced platelet aggregation by optical aggregometric analysis; assay type: functional, cell-free
[9] = Anti-aggregatory activity in human platelet rich plasma assessed as inhibition of 20 uM ADP-induced platelet aggregation preincubated for 15 mins by optical aggregometric analysis; assay type: functional, cell-free
Platelet [10] = assay: Ratio of IC50 for inhibition of 20 uM ADP-induced human platelet aggregation for inhibition of 20 uM ADP-induced human platelet aggregation preincubated for 15 mins; assay type: functional
Platelet [11] = assay: Anti-aggregatory activity in human platelet rich plasma assessed as inhibition of 20 uM ADP-induced platelet aggregation at 100 nM preincubated for 15 mins followed by ADP addition measured every 11 secs for 6 mins by 96-well microplate method; assay type: functional, cell-free
[12] = molecular target: P2Y purinoceptor 2 (Homo sapiens) (UniProt P41231); assay: Effect on human P2Y2 receptor
Platelet [13] = assay: Anti-aggregatory activity in human platelet rich plasma assessed as inhibition of 20 uM ADP-induced platelet aggregation at 25 nM preincubated for 15 mins followed by ADP addition measured every 11 secs for 6 mins by 96-well microplate method; assay type: functional, cell-free
[14] = molecular target: P2Y purinoceptor 4 (Homo sapiens) (UniProt P51582); assay: Effect on human P2Y4 receptor
Platelet [15] = assay: Anti-aggregatory activity in human platelet rich plasma assessed as inhibition of ADP-induced primary and secondary platelet aggregation preincubated for 15 mins followed by ADP addition and 10 secs shaking measured every 27 secs with 10 secs shaking by 96-well microplate method; assay type: functional, cell-free
How it was run: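 PRP incubated with compound 15 min at 37 °C, aggregation started with 5 μM ADP and 10 s shaking; absorbance at 580 nm read every 27 s with 10 s shaking between reads; 100% set by platelet-poor plasma, 0% by PRP.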

[16] = molecular target: P2Y purinoceptor 6 (Homo sapiens) (UniProt Q15077); assay: Effect on human P2Y6 receptor
Plasma [17] = assay: Metabolic stability in rat plasma assessed as first order elimination rate constant at 50 uM measured at 1 to 4 hrs; assay type: ADME, cell-free
Plasma [18] = assay: Metabolic stability in human plasma assessed as first order elimination rate constant at 50 uM measured at 1 to 4 hrs; assay type: ADME, cell-free
Plasma [19] = assay: Half life in human plasma at 50 uM measured at 1 to 4 hrs; assay type: ADME, cell-free
[20] = Anti-aggregatory activity in human platelet rich plasma assessed as inhibition of ADP-induced platelet aggregation by optical aggregometry; assay type: functional, cell-free
Plasma [21] = assay: Half life in rat plasma at 50 uM measured at 1 to 4 hrs; assay type: ADME, cell-free

T3 sequence (P47900 whole entry): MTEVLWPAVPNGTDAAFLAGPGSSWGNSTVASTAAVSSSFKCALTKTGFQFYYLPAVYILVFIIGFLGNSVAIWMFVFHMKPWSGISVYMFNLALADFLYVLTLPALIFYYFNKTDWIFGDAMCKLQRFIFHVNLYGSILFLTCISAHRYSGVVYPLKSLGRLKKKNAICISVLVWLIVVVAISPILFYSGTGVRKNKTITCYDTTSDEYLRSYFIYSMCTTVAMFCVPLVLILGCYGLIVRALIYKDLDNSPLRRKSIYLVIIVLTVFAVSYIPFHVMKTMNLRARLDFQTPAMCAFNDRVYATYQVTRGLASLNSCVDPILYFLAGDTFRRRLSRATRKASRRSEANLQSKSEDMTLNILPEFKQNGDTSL
T1 sequence (Q9H244 whole entry): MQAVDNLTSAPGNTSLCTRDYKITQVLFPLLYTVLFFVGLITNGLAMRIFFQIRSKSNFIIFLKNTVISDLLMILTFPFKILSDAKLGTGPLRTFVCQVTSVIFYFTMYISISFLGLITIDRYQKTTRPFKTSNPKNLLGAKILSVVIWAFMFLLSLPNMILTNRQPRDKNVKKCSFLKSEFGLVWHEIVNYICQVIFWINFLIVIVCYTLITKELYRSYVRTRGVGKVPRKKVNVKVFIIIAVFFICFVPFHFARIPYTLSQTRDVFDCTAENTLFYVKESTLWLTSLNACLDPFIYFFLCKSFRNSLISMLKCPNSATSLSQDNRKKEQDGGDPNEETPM
Chain of P2Y purinoceptor 2 (Homo sapiens) (P41231 whole entry): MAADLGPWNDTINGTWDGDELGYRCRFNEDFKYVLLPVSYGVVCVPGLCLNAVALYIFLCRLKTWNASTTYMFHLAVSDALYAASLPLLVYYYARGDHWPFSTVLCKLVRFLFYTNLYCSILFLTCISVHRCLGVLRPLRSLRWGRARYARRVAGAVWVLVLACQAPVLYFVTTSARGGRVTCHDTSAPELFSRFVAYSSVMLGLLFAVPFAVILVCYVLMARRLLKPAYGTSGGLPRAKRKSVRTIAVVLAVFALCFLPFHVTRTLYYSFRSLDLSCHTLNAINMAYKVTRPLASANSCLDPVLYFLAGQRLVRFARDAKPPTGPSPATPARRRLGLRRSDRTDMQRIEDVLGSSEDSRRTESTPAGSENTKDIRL
Chain of P2Y purinoceptor 6 (Homo sapiens) (Q15077 whole entry): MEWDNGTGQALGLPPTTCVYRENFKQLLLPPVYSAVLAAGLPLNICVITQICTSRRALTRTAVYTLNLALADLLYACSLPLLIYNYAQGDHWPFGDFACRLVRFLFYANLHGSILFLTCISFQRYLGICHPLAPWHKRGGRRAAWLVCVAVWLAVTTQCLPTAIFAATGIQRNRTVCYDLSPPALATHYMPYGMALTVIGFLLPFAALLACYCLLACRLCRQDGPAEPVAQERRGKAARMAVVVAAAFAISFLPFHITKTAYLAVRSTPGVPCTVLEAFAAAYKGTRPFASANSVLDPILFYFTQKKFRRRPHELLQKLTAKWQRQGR
Chain of P2Y purinoceptor 4 (Homo sapiens) (P51582 whole entry): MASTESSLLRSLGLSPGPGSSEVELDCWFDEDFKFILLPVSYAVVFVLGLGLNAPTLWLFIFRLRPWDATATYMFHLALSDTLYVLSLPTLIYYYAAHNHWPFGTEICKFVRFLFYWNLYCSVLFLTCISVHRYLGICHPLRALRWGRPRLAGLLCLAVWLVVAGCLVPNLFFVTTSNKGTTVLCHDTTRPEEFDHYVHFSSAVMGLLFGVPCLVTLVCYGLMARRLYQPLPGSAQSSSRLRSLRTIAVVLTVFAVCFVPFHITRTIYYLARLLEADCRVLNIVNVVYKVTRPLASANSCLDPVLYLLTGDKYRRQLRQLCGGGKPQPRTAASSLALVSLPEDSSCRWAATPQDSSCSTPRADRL

| Activity (P2Y purinoceptor 12 [2]) | Activity [3] [%] | IC50 (P2Y purinoceptor 1 [4]) [µM] | Activity (P2Y purinoceptor 1 [6]) | IC50 (P2Y purinoceptor 12 [7]) [µM] | SMILES | inhibition (Platelet [5]) | Kel (Plasma [17]) [h⁻¹] | Kel (Plasma [18]) [h⁻¹] | t1/2 (Plasma [19]) [h] | IC50 [20] [µM] | t1/2 (Plasma [21]) [h] | also measured |
| --- | --- | --- | --- | --- | --- | --- | --- | --- | --- | --- | --- | --- |
| inactive | 3.3 | 1.02 | inactive | 1.12 | CSc1nc(N)c2ncn([C@@H]3O[C@H](COP(=O)(S)OP(=O)(O)C(Cl)(Cl)P(=O)(O)OP(=O)(S)OC[C@H]4O[C@@H](n5cnc6c(N)nc(SC)nc65)[C@H](O)[C@@H]4O)[C@@H](O)[C@H]3O)c2n1 (mixture of isomers) | Active |  |  |  |  |  |  |
| inactive | 0.07 | 7.37 | inactive | 9.3 | Nc1nc(Cl)nc2c1ncn2[C@@H]1O[C@H](COP(=O)(S)OP(=O)(O)C(Cl)P(=O)(O)OP(=O)(S)OC[C@H]2O[C@@H](n3cnc4c(N)nc(Cl)nc43)[C@H](O)[C@@H]2O)[C@@H](O)[C@H]1O (mixture of isomers) | Active |  |  |  |  |  |  |
| inactive | 1.8 | 2.24 | inactive | 0.34 | Nc1nc(Br)nc2c1ncn2[C@@H]1O[C@H](COP(=O)(S)OP(=O)(O)C(Cl)P(=O)(O)OP(=O)(S)OC[C@H]2O[C@@H](n3cnc4c(N)nc(Br)nc43)[C@H](O)[C@@H]2O)[C@@H](O)[C@H]1O (mixture of isomers) | Active |  |  |  |  |  | IC50 [8]: 6.22 µM; IC50 [9]: 4.52 µM |
| inactive | 0.69 | 2.65 | inactive | 1.35 | Nc1nc(I)nc2c1ncn2[C@@H]1O[C@H](COP(=O)(S)OP(=O)(O)C(Cl)P(=O)(O)OP(=O)(S)OC[C@H]2O[C@@H](n3cnc4c(N)nc(I)nc43)[C@H](O)[C@@H]2O)[C@@H](O)[C@H]1O (mixture of isomers) | Active |  |  |  |  |  |  |

The remaining lines, values behind:

| SMILES | Activity (P2Y purinoceptor 12 [2]) | Activity [3] [%] | IC50 (P2Y purinoceptor 1 [4]) [µM] | Activity (P2Y purinoceptor 1 [6]) | IC50 (P2Y purinoceptor 12 [7]) [µM] | inhibition (Platelet [5]) | Kel (Plasma [17]) [h⁻¹] | Kel (Plasma [18]) [h⁻¹] | t1/2 (Plasma [19]) [h] | IC50 [20] [µM] | t1/2 (Plasma [21]) [h] | also measured |
| --- | --- | --- | --- | --- | --- | --- | --- | --- | --- | --- | --- | --- |
| CSc1nc(N)c2ncn([C@@H]3O[C@H](COP(O)(O)=S)[C@@H](O)[C@H]3O)c2n1 |  |  |  |  |  |  |  |  |  |  |  | Drug metabolism (Plasma [1]): metabolite_detected |
| CNc1ncnc2c1ncn2[C@@H]1O[C@H](COP(=O)(S)OP(=O)(O)C(Cl)P(=O)(O)OP(=O)(S)OC[C@H]2O[C@@H](n3cnc4c(NC)ncnc43)[C@H](O)[C@@H]2O)[C@@H](O)[C@H]1O (mixture of isomers) | inactive | 0.31 | 1.97 | inactive | > 200 | Active |  |  |  |  |  |  |
| CCCNc1ncnc2c1ncn2[C@@H]1O[C@H](COP(=O)(S)OP(=O)(O)C(Cl)P(=O)(O)OP(=O)(S)OC[C@H]2O[C@@H](n3cnc4c(NCCC)ncnc43)[C@H](O)[C@@H]2O)[C@@H](O)[C@H]1O (mixture of isomers) | inactive | -0.01 | 8.8 | inactive | 156 | Active |  |  |  |  |  |  |
| CCSc1nc(N)c2ncn([C@@H]3O[C@H](COP(=O)([S-])OP(=O)([O-])C(Cl)P(=O)([O-])OP(=O)([S-])OC[C@H]4O[C@@H](n5cnc6c(N)nc(SCC)nc65)[C@H](O)[C@@H]4O)[C@@H](O)[C@H]3O)c2n1.[Na+].[Na+].[Na+].[Na+] (mixture of isomers) | inactive | 23.8 | 9.6 | inactive | 0.14 | Active |  |  |  |  |  | IC50 [8]: 3.32 µM; IC50 [9]: 0.0543 µM; Ratio IC50 (Platelet [10]): 50 |
| CSc1nc(N)c2ncn([C@@H]3O[C@H](COP(=O)(S)OP(=O)(O)C(Cl)P(=O)(O)OP(=O)(S)OC[C@H]4O[C@@H](n5cnc6c(N)nc(SC)nc65)[C@H](O)[C@@H]4O)[C@@H](O)[C@H]3O)c2n1 (mixture of isomers) | inactive | 0.24 |  | inactive |  | Active |  |  |  |  |  | inhibition (Platelet [11]): Active; Activity [12]: inactive; inhibition (Platelet [13]): Active; Activity [14]: inactive; inhibition (Platelet [15]): Dose-dependent effect; Activity [16]: inactive |
| CSc1nc(N)c2ncn([C@@H]3O[C@H](COP(=O)([S-])OP(=O)([O-])C(Cl)P(=O)([O-])OP(=O)([S-])OC[C@H]4O[C@@H](n5cnc6c(N)nc(SC)nc65)[C@H](O)[C@@H]4O)[C@@H](O)[C@H]3O)c2n1.[Na+].[Na+].[Na+].[Na+] (single isomer, unassigned; diastereomer 1) |  |  |  |  |  |  | 0.0069 | 0.00976 | 71 | 0.076 | 100.5 |  |
| CSc1nc(N)c2ncn([C@@H]3O[C@H](COP(=O)([S-])OP(=O)([O-])C(Cl)P(=O)([O-])OP(=O)([S-])OC[C@H]4O[C@@H](n5cnc6c(N)nc(SC)nc65)[C@H](O)[C@@H]4O)[C@@H](O)[C@H]3O)c2n1.[Na+].[Na+].[Na+].[Na+] (single isomer, unassigned; diastereomer 2) |  |  |  |  |  |  | 0.137 | 0.0171 | 40.6 | 0.083 | 5.06 |  |
| CSc1nc(N)c2ncn([C@@H]3O[C@H](COP(=O)([S-])OP(=O)([O-])C(Cl)P(=O)([O-])OP(=O)([S-])OC[C@H]4O[C@@H](n5cnc6c(N)nc(SC)nc65)[C@H](O)[C@@H]4O)[C@@H](O)[C@H]3O)c2n1.[Na+].[Na+].[Na+].[Na+] (single isomer, unassigned; diastereomer 3) |  |  |  |  |  |  | 0.128 | 0.0217 | 31.9 | 0.064 | 5.4 |  |
| CSc1nc(N)c2ncn([C@@H]3O[C@H](COP(=O)([S-])OP(=O)([O-])C(Cl)P(=O)([O-])OP(=O)([S-])OC[C@H]4O[C@@H](n5cnc6c(N)nc(SC)nc65)[C@H](O)[C@@H]4O)[C@@H](O)[C@H]3O)c2n1.[Na+].[Na+].[Na+].[Na+] (single isomer, unassigned; diastereomer 4) |  |  |  |  |  |  | 0.508 | 0.0424 | 16.4 | 0.11 | 1.37 |  |
